In ChEMBL document CHEMBL4145696 (J Med Chem, 2018):
The source made the active and inactive calls. The rule behind the calls is not given here.

Assays:
RPMI-7951 = assay: Cytotoxicity in human RPMI7951 cells assessed as reduction in cell viability incubated for 72 hrs by MTS assay; type: functional, cell-based; settings: RPMI-7951, 72 h
A-375 [1] = assay: Cytotoxicity in human A375 cells assessed as reduction in cell viability incubated for 72 hrs by MTS assay; type: functional, cell-based; settings: A-375, 72 h
M14 = assay: Cytotoxicity in human M14 cells assessed as reduction in cell viability incubated for 72 hrs by MTS assay; type: functional, cell-based; settings: M14, 72 h
[2] = Half life in rat liver microsomes in presence of NADPH regeneration system
[3] = Half life in mouse liver microsomes in presence of NADPH regeneration system
[4] = Intrinsic clearance in rat liver microsomes in presence of NADPH regeneration system
[5] = Half life in human liver microsomes in presence of NADPH regeneration system
[6] = Intrinsic clearance in human liver microsomes in presence of NADPH regeneration system
[7] = Intrinsic clearance in mouse liver microsomes in presence of NADPH regeneration system
A-375 [8] = assay: Antitumor activity against human A375 cells xenografted in mouse assessed as inhibition of tumor growth at 15 mg/kg, ip dosed every other day for 2 weeks relative to untreated control; type: functional; settings: A-375, ip, 336 h, read-out: TGI
Procedure, shortened: (§1)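 Nude mice (6–8 weeks) implanted s.c. in dorsal flank with 2.5×10^6 log-phase A375 cells in serum-free, phenol red-free medium mixed with Matrigel. At ~100 mm³ tumours, randomized (n = 8); i.p. 100 μL every other day for 2 weeks in PEG300:PBS 1:1, vehicle control.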

A-375 [9] = assay: Antitumor activity against human A375 cells xenografted in mouse assessed as reduction in tumor weight at 15 mg/kg, ip dosed every other day for 2 weeks; type: functional; parameters: scale not given: the % may be the effect or the level left; procedure, shortened: as §1
A-375 [10] = assay: Antitumor activity against human A375 cells xenografted in mouse assessed as reduction in tumor volume at 15 mg/kg, ip dosed every other day for 2 weeks; type: functional, organism-based; procedure, shortened: as §1
Homo sapiens = species: Homo sapiens; assay: Cytotoxicity in human DU145-TxR cells assessed as reduction in cell viability up to 1 uM incubated for 72 hrs by MTS assay; type: functional, cell-based
Procedure, shortened: (§2)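 Prostate lines (parental PC-3 and DU-145, with paclitaxel- or docetaxel-resistant TxR sublines) grown in RPMI 1640 with 10% FBS and antibiotic/antimycotic at 37 °C, 5% CO2. Seeded at 1,800–3,500 cells/well overnight, then dosed at 10 concentrations, 0.03 nM–1 μM, plus DMSO vehicle, for 72 h, quadruplicate. MTS read at 490 nm; IC50 by nonlinear regression.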

DU-145 = assay: Cytotoxicity in human DU145 cells assessed as reduction in cell viability incubated for 72 hrs by MTS assay; type: functional, cell-based; settings: DU-145, 72 h; procedure, shortened: as §2
[11] = Cytotoxicity in human PC3-TxR cells assessed as reduction in cell viability incubated for 72 hrs by MTS assay; type: functional, cell-based
Bos taurus = species: Bos taurus; assay: Inhibition of bovine brain tubulin polymerization at 10 uM measured every 1 min for 20 mins by spectrophotometry
[12] = Resistance index, ratio of IC50 for cytotoxicity in human PC3-TxR cells to IC50 for cytotoxicity in human PC3 cells; type: functional
Procedure, shortened: (§3)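 Prostate lines cultured in RPMI 1640 with 10% FBS at 37 °C and 5% CO2: parental PC-3 with paclitaxel-resistant PC-3/TxR, and parental DU-145 with docetaxel-resistant DU-145/TxR. Cells seeded at 1,800–3,500/well and left overnight, then exposed 72 h to 10 concentrations (0.03 nM–1 μM) or DMSO vehicle, in quadruplicate. MTS read at 490 nm; IC50s by nonlinear regression; index = resistant IC50/parental IC50.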

Mus musculus [13] = assay: Toxicity in human A375 cells xenografted mouse assessed as effect on body weight at 15 mg/kg, ip dosed every other day for 2 weeks relative to untreated control; type: organism-based; settings: in vivo, 336 h
[14] = Cytotoxicity in human DU145-TxR cells assessed as reduction in cell viability incubated for 72 hrs by MTS assay; type: functional, cell-based; procedure, shortened: as §2
[15] = Resistance index, ratio of IC50 for cytotoxicity in human DU145-TxR cells to IC50 for cytotoxicity in human DU145 cells; type: functional; procedure, shortened: as §3
Mus musculus [16] = assay: Toxicity in human A375 cells xenografted mouse assessed as effect on body weight at 30 mg/kg, ip dosed every other day for 2 weeks relative to untreated control; type: organism-based; settings: in vivo, 336 h
A-375 [17] = assay: Antitumor activity against human A375 cells xenografted in mouse assessed as inhibition of tumor growth at 30 mg/kg, ip dosed every other day for 2 weeks relative to untreated control; type: functional; settings: A-375, ip, 336 h, read-out: TGI; procedure, shortened: as §1
A-375 [18] = assay: Antitumor activity against human A375 cells xenografted in mouse assessed as reduction in tumor weight at 30 mg/kg, ip dosed every other day for 2 weeks; type: functional, organism-based; procedure, shortened: as §1
A-375 [19] = assay: Antitumor activity against human A375 cells xenografted in mouse assessed as reduction in tumor volume at 30 mg/kg, ip dosed every other day for 2 weeks; type: functional, organism-based; procedure, shortened: as §1
PC-3 = assay: Cytotoxicity in human PC3 cells assessed as reduction in cell viability incubated for 72 hrs by MTS assay; type: functional, cell-based; settings: PC-3, 72 h

| Structure (SMILES) | IC50 (RPMI-7951) [nM] | IC50 (A-375 [1]) [nM] | IC50 (M14) [nM] | t1/2 [2] [h] | t1/2 [3] [h] | CLint scaled ([4]; liver microsomes) [mL/min/kg] | t1/2 [5] [h] | CLint scaled ([6]; liver microsomes) [mL/min/kg] | CLint scaled ([7]; liver microsomes) [mL/min/kg] | also measured |
| --- | --- | --- | --- | --- | --- | --- | --- | --- | --- | --- |
| COc1cc(C(=O)c2c[nH]c(-c3c[nH]c4ccccc34)n2)cc2c1OCCCO2 | 47.7 | 32.2 | 38.2 | – | – | – | – | – | – | – |
| COc1cc(C(=O)c2c[nH]c(-c3c[nH]c4ccccc34)n2)cc2c1OCCO2 | 29.2 | 21 | 11.3 | 0.9 | 2.03 | 51.9 | 2.13 | 9.76 | 28.2 | – |
| COc1cc(C(=O)c2c[nH]c(-c3cccc4[nH]ccc34)n2)cc2c1OC=CO2 | 34.8 | 17.1 | 13.8 | – | – | – | – | – | – | – |
| COc1cc(C(=O)c2c[nH]c(-c3c[nH]c4cccc(C)c34)n2)cc2c1OC=CO2 | 8.8 | – | 6.1 | – | – | – | – | – | – | – |
| O=C(c1ccc2c(c1)OCO2)c1c[nH]c(-c2c[nH]c3ccccc23)n1 | 236 | 191 | 155 | 2.55 | 2.28 | 18.3 | 3.77 | 5.5 | 25.1 | – |
| CC(=O)O[C@H]1C(=O)[C@@]2(C)[C@H]([C@H](OC(=O)c3ccccc3)[C@]3(O)C[C@H](OC(=O)[C@H](O)[C@@H](NC(=O)c4ccccc4)c4ccccc4)C(C)=C1C3(C)C)[C@]1(OC(C)=O)CO[C@@H]1C[C@@H]2O [PACLITAXEL] | – | – | – | – | – | – | – | – | – | inhibition in vivo at 15 mg/kg (A-375 [8]): 70.7%; Activity (A-375 [9]): 62.3%; Activity (A-375 [10]): Active; Activity (Homo sapiens): inactive; IC50 (DU-145): 1.5 nM |
| COc1cc(C(=O)c2c[nH]c(-c3c[nH]c4ccccc34)n2)cc2c1OC=CO2 | 3.3 | 1.1 | 1.2 | 3.57 | 1.42 | 13.1 | 2.69 | 7.7 | 40.3 | IC50 [11]: 7.6 nM; inhibition (Bos taurus): Active; inhibition in vivo at 15 mg/kg (A-375 [8]): 54.8%; Ratio IC50 [12]: 0.5; Activity (A-375 [10]): Active; Activity (Mus musculus [13]): Non-Toxic; IC50 [14]: 81.5 nM; Ratio IC50 [15]: 1.9; Activity (Mus musculus [16]): Non-Toxic; inhibition in vivo at 30 mg/kg (A-375 [17]): 73.9%; Activity (A-375 [18]): Active; Activity (A-375 [19]): Active; IC50 (PC-3): 15.2 nM; IC50 (DU-145): 42.2 nM |
| COc1cc(C(=O)c2c[nH]c(-c3c[nH]c4ccccc34)n2)cc2c1OCO2 | – | 3.5 | 5.6 | 0.18 | 0.82 | – | 1.28 | – | – | CLint scaled ([4]; microsomes): 253 mL/min/kg; CLint scaled ([6]; microsomes): 16.3 mL/min/kg; CLint scaled ([7]; microsomes): 69.6 mL/min/kg |
| O=C(c1ccc2c(c1)OCCO2)c1c[nH]c(-c2c[nH]c3ccccc23)n1 | 214 | 159 | 119 | 0.85 | 0.37 | 54.9 | 3.5 | 5.95 | 154 | – |
